According to ChEMBL document CHEMBL4346672, “Antimicrobial and KPC/AmpC inhibitory activity of functionalized benzosiloxaboroles” (Eur J Med Chem, 2019):
Converted amounts (≈) assume the structure as drawn. The source made the active and inactive calls. No cut-off for these calls is given here.

Columns and labels:
Escherichia coli [1] = assay: Antibacterial activity against Escherichia coli ATCC 25922 measured after 18 hrs by CLSI broth dilution method; type: functional; details: ATCC 25922, 18 h
Procedure, shortened: (§1)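 Broth MIC in Mueller-Hinton II broth following CLSI, compounds dissolved in DMSO. Strains subcultured twice on tryptic soy agar before testing. Growth read after 35 °C, 18 h.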

Pseudomonas aeruginosa [2] = assay: Antibacterial activity against Pseudomonas aeruginosa ATCC 27853 assessed as diameter of zone inhibition measured after 18 hrs by CLSI disc diffusion method; type: functional, organism-based
Procedure, shortened: (§2)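 Disc diffusion on Mueller-Hinton II agar. Compounds dissolved in DMSO. Strains stored at -80 °C and subcultured twice on tryptic soy agar before testing. Inhibition zones read after 35 °C, 18 h.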

Candida albicans [3] = assay: Antifungal activity against Candida albicans ATCC 90028 assessed as decrease in fungal cell growth at 0.78 to 12.5 mg/L incubated for 24 hrs by CLSI broth dilution method; type: functional; details: ATCC 90028, 24 h
Procedure, shortened: (§3)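 Yeast broth dilution in RPMI 1640 with 2% glucose, compounds in DMSO. Yeasts pre-grown on Sabouraud dextrose agar. Growth read after 35 °C, 24 h.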

Enterobacter cloacae [4] = assay: Antibacterial activity against Enterobacter cloacae DSM 6234 assessed as fold reduction of MIC in presence of efflux pump inhibitor PAbetaN incubated for 18 hrs by broth microdilution method; type: functional
Procedure, shortened: (§4)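 MICs determined with and without PAβN at 50 mg/L in Mueller-Hinton broth containing 1 mM MgSO₄. 2-fold serial dilutions per CLSI. Fold change taken from the paired MICs after 35 °C, 18 h.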

[5] = tested on: Stenotrophomonas maltophilia; assay: Antibacterial activity against Stenotrophomonas maltophilia ATCC 13637 assessed as fold reduction of MIC in presence of efflux pump inhibitor PAbetaN incubated for 18 hrs by broth microdilution method; type: functional; procedure, shortened: as §4
Klebsiella pneumoniae = assay: Antibacterial activity against Klebsiella pneumoniae ATCC 13883 measured after 18 hrs by CLSI broth dilution method; type: functional; details: ATCC 13883, 18 h; procedure, shortened: as §1
Bacillus subtilis = assay: Antibacterial activity against Bacillus subtilis ATCC 6633 assessed as diameter of zone inhibition measured after 18 hrs by CLSI disc diffusion method; type: functional; procedure, shortened: as §2
Proteus mirabilis = assay: Antibacterial activity against Proteus mirabilis ATCC 12453 measured after 18 hrs by CLSI broth dilution method; type: functional; details: ATCC 12453, 18 h; procedure, shortened: as §1
Burkholderia cepacia [6] = assay: Antibacterial activity against Burkholderia cepacia ATCC 25416 measured after 18 hrs by CLSI broth dilution method; type: functional; details: ATCC 25416, 18 h; procedure, shortened: as §1
Candida parapsilosis = assay: Antifungal activity against Candida parapsilosis ATCC 22019 assessed as diameter of zone inhibition incubated for 24 hrs by CLSI disc diffusion method; type: functional
Procedure, shortened: (§5)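 Yeast disc diffusion on Mueller-Hinton agar supplemented with 2% glucose and 0.5 mg/L methylene blue. Compounds in DMSO. Yeasts subcultured on Sabouraud dextrose agar before testing. Zones read after 35 °C, 24 h.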

Pichia kudriavzevii = assay: Antifungal activity against Candida krusei ATCC 6258 assessed as diameter of zone inhibition incubated for 24 hrs by CLSI disc diffusion method; type: functional; procedure, shortened: as §5
Burkholderia cepacia [7] = assay: Antibacterial activity against Burkholderia cepacia ATCC 25416 assessed as diameter of zone inhibition measured after 18 hrs by CLSI disc diffusion method; type: functional; procedure, shortened: as §2
[8] = tested on: Stenotrophomonas maltophilia; assay: Antibacterial activity against Stenotrophomonas maltophilia ATCC 13637 assessed as diameter of zone inhibition measured after 18 hrs by CLSI disc diffusion method; type: functional; procedure, shortened: as §2
Serratia marcescens = assay: Antibacterial activity against Serratia marcescens ATCC 13880 measured after 18 hrs by CLSI broth dilution method; type: functional; details: ATCC 13880, 18 h; procedure, shortened: as §1
[9] = tested on: Meyerozyma guilliermondii; assay: Antifungal activity against Candida guilliermondii IBA 155 assessed as decrease in fungal cell growth at 0.78 to 12.5 mg/L incubated for 24 hrs by CLSI broth dilution method; type: functional; details: IBA 155, 24 h; procedure, shortened: as §3
Acinetobacter baumannii = assay: Antibacterial activity against Acinetobacter baumannii ATCC 19606 assessed as diameter of zone inhibition measured after 18 hrs by CLSI disc diffusion method; type: functional; procedure, shortened: as §2
[10] = tested on: Meyerozyma guilliermondii; assay: Antifungal activity against Candida guilliermondii IBA 155 assessed as diameter of zone inhibition incubated for 24 hrs by CLSI disc diffusion method; type: functional; procedure, shortened: as §5
Enterobacter cloacae [11] = assay: Antibacterial activity against Enterobacter cloacae DSM 6234 measured after 18 hrs by CLSI broth dilution method; type: functional; details: DSM 6234, 18 h; procedure, shortened: as §1
Candida albicans [12] = assay: Antifungal activity against Candida albicans ATCC 90028 assessed as diameter of zone inhibition incubated for 24 hrs by CLSI disc diffusion method; type: functional; procedure, shortened: as §5
Enterobacter cloacae [13] = assay: Antibacterial activity against Enterobacter cloacae DSM 6234 assessed as diameter of zone inhibition measured after 18 hrs by CLSI disc diffusion method; type: functional; procedure, shortened: as §2
Staphylococcus aureus [14] = assay: Antibacterial activity against Staphylococcus aureus ATCC 6538P measured after 18 hrs by CLSI broth dilution method; type: functional; procedure, shortened: as §1
Enterococcus faecalis = assay: Antibacterial activity against Enterococcus faecalis ATCC 29212 measured after 18 hrs by CLSI broth dilution method; type: functional; details: ATCC 29212, 18 h; procedure, shortened: as §1
Pseudomonas aeruginosa [15] = assay: Antibacterial activity against Pseudomonas aeruginosa ATCC 27853 measured after 18 hrs by CLSI broth dilution method; type: functional; details: ATCC 27853, 18 h; procedure, shortened: as §1
Staphylococcus aureus [16] = assay: Antibacterial activity against Staphylococcus aureus ATCC 6538P assessed as diameter of zone inhibition measured after 18 hrs by CLSI disc diffusion method; type: functional; procedure, shortened: as §2
[17] = tested on: Staphylococcus epidermidis; assay: Antibacterial activity against Staphylococcus epidermidis ATCC 12228 measured after 18 hrs by CLSI broth dilution method; type: functional; details: ATCC 12228, 18 h; procedure, shortened: as §1
Escherichia coli [18] = assay: Antibacterial activity against Escherichia coli ATCC 25922 assessed as fold reduction of MIC in presence of efflux pump inhibitor PAbetaN incubated for 18 hrs by CLSI broth microdilution method; type: functional; procedure, shortened: as §4
Saccharomyces cerevisiae [19] = assay: Antifungal activity against Saccharomyces cerevisiae ATCC 9763 diameter of zone inhibition incubated for 24 hrs by CLSI disc diffusion method; type: functional
Procedure, shortened: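 Disc-diffusion run on Mueller-Hinton II agar with 2% glucose and 0.5 mg/L methylene blue, using compounds in DMSO. Yeast was precultured on Sabouraud dextrose agar (24–48 h, 30 °C). Zones read after 24 h at 35 °C.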

[20] = Dissociation constant, pKa1 of compound in 0.1 M NaOH by potentiometric analysis; type: physicochemical
Saccharomyces cerevisiae [21] = assay: Antifungal activity against Saccharomyces cerevisiae ATCC 9763 assessed as decrease in fungal cell growth at 0.78 to 12.5 mg/L incubated for 24 hrs by CLSI broth dilution method; type: functional; details: ATCC 9763, 24 h
Procedure, shortened: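 Yeast strain subcultured on Sabouraud dextrose agar for 24–48 h at 30 °C before testing. Compounds dissolved in DMSO.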

[22] = tested on: Staphylococcus epidermidis; assay: Antibacterial activity against Staphylococcus epidermidis ATCC 12228 assessed as diameter of zone inhibition measured after 18 hrs by CLSI disc diffusion method; type: functional; procedure, shortened: as §2
[23] = tested on: Stenotrophomonas maltophilia; assay: Antibacterial activity against Stenotrophomonas maltophilia ATCC 13637 measured after 18 hrs by CLSI broth dilution method; type: functional; details: ATCC 13637, 18 h; procedure, shortened: as §1
Enterococcus faecium = assay: Antibacterial activity against Enterococcus faecium ATCC 6057 measured after 18 hrs by CLSI broth dilution method; type: functional; details: ATCC 6057, 18 h; procedure, shortened: as §1
Escherichia coli [24] = assay: Antibacterial activity against Escherichia coli ATCC 25922 assessed as diameter of zone inhibition measured after 18 hrs by CLSI disc diffusion method; type: functional; procedure, shortened: as §2

SMILES | MIC (Escherichia coli [1]) [µg/mL] | diameter of the inhibition zone (DIZ) (Pseudomonas aeruginosa [2]) | MIC (Candida albicans [3]) [µg/mL] | fold change (FC) (Enterobacter cloacae [4]) | fold change (FC) [5] | MIC (Klebsiella pneumoniae) [µg/mL] | diameter of the inhibition zone (DIZ) (Bacillus subtilis) [mm] | MIC (Proteus mirabilis) [µg/mL] | MIC (Burkholderia cepacia [6]) [µg/mL] | diameter of the inhibition zone (DIZ) (Candida parapsilosis) | diameter of the inhibition zone (DIZ) (Pichia kudriavzevii) | diameter of the inhibition zone (DIZ) (Burkholderia cepacia [7]) | diameter of the inhibition zone (DIZ) [8] [mm] | MIC (Serratia marcescens) [µg/mL] | MIC [9] [µg/mL] | diameter of the inhibition zone (DIZ) (Acinetobacter baumannii) | diameter of the inhibition zone (DIZ) [10] | MIC (Enterobacter cloacae [11]) [µg/mL] | diameter of the inhibition zone (DIZ) (Candida albicans [12]) | diameter of the inhibition zone (DIZ) (Enterobacter cloacae [13]) | other results
C[Si]1(C)OB(O)c2c(F)c(F)c(F)c(F)c21 | > 400 | inactive | 200 (≈ 800 µM) | 32 | 16 | > 400 | 20 | 400 (≈ 1600 µM) | > 400 | 21 mm | 13 mm | inactive | 25 | > 400 | 50 (≈ 200 µM) | 12 mm | 14 mm | > 400 | 15 mm | inactive | MIC (Staphylococcus aureus [14]): 25 µg/mL (≈ 100 µM); MIC (Enterococcus faecalis): 200 µg/mL (≈ 800 µM); MIC (Pseudomonas aeruginosa [15]): > 400 µg/mL; diameter of the inhibition zone (DIZ) (Staphylococcus aureus [16]): 17 mm; MIC [17]: 100 µg/mL (≈ 400 µM); fold change (FC) (Escherichia coli [18]): 32; diameter of the inhibition zone (DIZ) (Saccharomyces cerevisiae [19]): 35 mm; pKa [20]: 4.7; MIC (Saccharomyces cerevisiae [21]): 25 µg/mL (≈ 100 µM); diameter of the inhibition zone (DIZ) [22]: 17 mm; MIC [23]: 400 µg/mL (≈ 1600 µM); MIC (Enterococcus faecium): 200 µg/mL (≈ 800 µM); diameter of the inhibition zone (DIZ) (Escherichia coli [24]): 18 mm
C[Si]1(C)OB(O)c2cc(F)c(C=O)c(F)c21 | > 400 | inactive | > 400 | 16 | 8 | > 400 | 14 | > 400 | > 400 | inactive | inactive | inactive | 11 | > 400 | 200 (≈ 826 µM) | inactive | inactive | > 400 | inactive | inactive | MIC (Staphylococcus aureus [14]): 200 µg/mL (≈ 826 µM); MIC (Enterococcus faecalis): 400 µg/mL (≈ 1650 µM); MIC (Pseudomonas aeruginosa [15]): > 400 µg/mL; diameter of the inhibition zone (DIZ) (Staphylococcus aureus [16]): 21 mm; MIC [17]: 100 µg/mL (≈ 413 µM); fold change (FC) (Escherichia coli [18]): 4; diameter of the inhibition zone (DIZ) (Saccharomyces cerevisiae [19]): inactive; pKa [20]: 4.9; MIC (Saccharomyces cerevisiae [21]): 50 µg/mL (≈ 207 µM); diameter of the inhibition zone (DIZ) [22]: 22 mm; MIC [23]: > 400 µg/mL; MIC (Enterococcus faecium): 50 µg/mL (≈ 207 µM); diameter of the inhibition zone (DIZ) (Escherichia coli [24]): inactive
C[Si]1(C)OB(O)c2cccc(B(O)O)c21 | > 400 | inactive | > 400 | 8 | 16 | > 400 | 15 | > 400 | > 400 | inactive | inactive | inactive | 12 | > 400 | > 400 | inactive | inactive | > 400 | inactive | inactive | MIC (Staphylococcus aureus [14]): 400 µg/mL (≈ 1800 µM); MIC (Enterococcus faecalis): > 400 µg/mL; MIC (Pseudomonas aeruginosa [15]): > 400 µg/mL; diameter of the inhibition zone (DIZ) (Staphylococcus aureus [16]): 11 mm; MIC [17]: 200 µg/mL (≈ 901 µM); fold change (FC) (Escherichia coli [18]): 4; diameter of the inhibition zone (DIZ) (Saccharomyces cerevisiae [19]): inactive; pKa [20]: 7.4; MIC (Saccharomyces cerevisiae [21]): 50 µg/mL (≈ 225 µM); diameter of the inhibition zone (DIZ) [22]: 22 mm; MIC [23]: > 400 µg/mL; MIC (Enterococcus faecium): 400 µg/mL (≈ 1800 µM); diameter of the inhibition zone (DIZ) (Escherichia coli [24]): inactive
